Source: PubChem BioAssay (several laboratories)
MT stabilizer: microtubule stabilizers in HeLa cells | 200,000 compounds, 0.83% hits | % tubulin-high responders, % at 10 µM | AID 2205 | HeLa tubulin immunostaining HCS, 24 h; share of cells brighter than vehicle mean+2SD;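 active means plate Z-score above 3 for both tubulin-high and condensed-nucleus cell shares, with cell loss under 80%, at 10 µM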;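 further: anti alpha tubulin signal scored within the nucleus-defined area of each cell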
HSV replic up: increases HSV replication in cells; HSV replication augmentation in cells, fold increase; AID 1956; 220,000 compounds, 0.005% hits; maximum fold increase; in the data active means maximum fold increase above about 1.5; inconclusive means no clear call, values can overlap the other calls; tested in PC3 cells
Lmaj promast: Leishmania major promastigote growth inhibition | Leishmania major promastigotes, resazurin fluorescence viability | inhibition, % at 10 µM | 200,000 compounds, 9% hits; in the data active means inhibition above about 50%;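 further: promastigotes grown with compound for 44 hours at 28 °C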
Dynein cargo inh: dynein cargo transport inhibition; 220,000 compounds, 0.47% hits; 3617.4 mouse cells, GR-EGFP nuclear translocation imaging; test concentration mostly 20 µM; stimulated with dexamethasone, 1 µM; hits give low values; z-score, hits read low;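 active means plate z-score of nuclear minus cytoplasmic receptor signal below a set negative limit, without overly bright fluorescence or cell loss, cut at about -3.5 in these data, passing the limit was not always enough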;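 further: z-score of nuclear minus cytoplasmic ring GR-EGFP intensity difference per well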
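Buffer or medium: tetracycline-free induction medium containing charcoal-stripped FBS / Reagent: dexamethasone agonist, 1.0 µM final, for 30 min / Technique: automated 10x imaging of fixed Hoechst-stained cells / Times: induction 48 h, compound 1 h, agonist 30 min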
bCat nuc transl: beta-catenin nuclear translocation modulation; nuclear translocation activity, % at 5 µM; 190,000 compounds, 0.3% hits; AID 1665; HeLa beta-catenin nuclear translocation, immunofluorescence imaging;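 active means nuclear translocation activity above 50% at 5 µM, with a well cell count of 50 or more; inconclusive means wells under 50 cells across six images, flagged as toxic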;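 further: per-cell ratio of nuclear to cytoplasmic median beta-catenin stain intensity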
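Test system: human HeLa cells, endogenous beta-catenin. Times: 24 h compound exposure, 37°C. Measured by: beta-catenin immunofluorescence imaging with DAPI.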
Each line names hits and unclear results; the compound was inactive in the other large screens. Compounds with a hit are over-represented: about 8.9% of the library has one in this group of screens.

O=C(NCc1cccs1)C1CCCN(c2ncccn2)C1 (stereo unspecified)	none
CC1(C)CC(=O)C2=C(C1)NC(=O)CC2c1cccc(F)c1 (stereo unspecified)	none (no result: bCat nuc transl)
Cc1ccc(NC(=S)NC(=O)c2ccc(F)cc2)cc1S(=O)(=O)Nc1cccc(Cl)c1	MT stabilizer 20
NC(=O)c1ccc(NC(=O)c2ccc(CN3CCOCC3)cc2)cc1	none (no result: bCat nuc transl)
O=C(CN1CCCCC1)Nc1ccc(S(=O)(=O)N2CCCCCC2)cc1	none
CCC1(CC)Cc2ccccc2C(CC(=O)N2CCOCC2)=N1	none (no result: bCat nuc transl)
Cc1ccccc1-c1nnn(CC(=O)N2CCN(S(=O)(=O)c3ccc(Cl)cc3)CC2)n1	Lmaj promast 53.4
CC1CN(S(=O)(=O)c2cccc(C(F)(F)F)c2)CC(C)O1 (stereo unspecified)	none (no result: MT stabilizer, Lmaj promast)
c1ccc2c(N3CCCCC3)nc(N3CCOCC3)nc2c1	none
Oc1ccccc1/C=N/Nc1cccc2cccnc12	none
COc1ccc(C(=O)c2ccc(OC)c3cccc(O)c23)cc1OC	none
C=CCc1cc(Cl)ccc1OCCOCCNCCOC	Lmaj promast 99
CN(C)S(=O)(=O)N1CCN(S(=O)(=O)N2CCOCC2)CC1	none
CCCCC(=O)Nc1ccc(C(=O)NCC(=O)OC)cc1	none
Cc1ccccc1NC(=S)N(CCc1c(C)[nH]c2ccc(F)cc12)Cc1cccnc1	Lmaj promast 100.2
COc1ccc(-c2nc3ccccc3s2)cc1	none
O=C(NCc1ccccn1)C1CCN(Cc2cccc(OCc3ccccc3)c2)CC1	Lmaj promast 100.1 (no result: HSV replic up)
Cc1ccc(SCCOCCN2CC(C)OC(C)C2)cc1 (stereo unspecified)	none (no result: MT stabilizer, Lmaj promast)
CCS(=O)(=O)N1Cc2ccccc2CC1C(=O)Nc1ccc(C)cc1 (stereo unspecified)	none
COc1ccc(Nc2nc(-c3cccs3)nc3ccccc23)c(OC)c1	none
CC(C)(C)SCCNC(=O)CSc1ccccc1	none (no result: bCat nuc transl)
Cc1ccc(S(=O)(=O)CC(CN2CCCCC2)N2CCCCC2)cc1 (stereo unspecified)	Lmaj promast 97
CC(CCc1ccccc1)NC(=O)CN1CCN(Cc2ccccc2)C1=O (stereo unspecified)	none
Cc1[nH]c2ccccc2c1C(=O)CCl	Lmaj promast 99
O=C(CCN1CCCC1)Nc1ccccc1	none
NC(=S)N/N=C/c1c[nH]c2ccccc12	none (no result: MT stabilizer, Lmaj promast)
COc1ccc(C(c2nnnn2C2CCCC2)N2CCN(c3ccccc3)CC2)cc1 (stereo unspecified)	Lmaj promast 63
Cc1cccc(OCC(=O)N/N=C/c2ccc3c(c2)OCO3)c1	none
CCCCCNCc1ccc(Br)cc1	Lmaj promast 86.9
Cc1nn(-c2ccccc2)c2c1C(c1ccc(O)c(O)c1)N1C(=N2)C(Nc2ccccc2)=Nc2ccccc21 (stereo unspecified)	Lmaj promast 90.3
O=C(NCc1cccs1)C1CC(=O)N(C2CCCC2)C1 (stereo unspecified)	none (no result: bCat nuc transl)
Cc1cccc(N(C(=O)c2nsc(Cl)c2Cl)C(C(=O)NC2CCCC2)c2ccc(O)cc2)c1 (stereo unspecified)	Lmaj promast 85.4
Cc1ccc(/C=N/Nc2ccc3ccccc3n2)o1	Lmaj promast 63.5
CC(=O)Nc1ccc(S(=O)(=O)Nc2cccc(-c3csc(C)n3)c2)cc1	none
O=C1c2ccccc2C(=O)N1CCCCN(C(=O)c1cc([N+](=O)[O-])cc([N+](=O)[O-])c1)c1ccc(Cl)cc1	Lmaj promast 99
CC(C)(C)NC(=O)N1CCN(c2ncccc2C(F)(F)F)CC1	none (no result: MT stabilizer, Lmaj promast)
Cc1cccc(C)c1NC(=O)C1CCCN(CCCc2ccccc2)C1 (stereo unspecified)	none
COc1ccc(/C=N/NC(=O)c2cccc(NC(=O)c3ccccc3Cl)c2)c(OC)c1	Lmaj promast 52.8
CC(NC(=O)CCl)c1ccc(Cl)c(Cl)c1 (stereo unspecified)	Lmaj promast 63
CNc1ccc(Br)cc(C(=O)/C=C/c2cccc(OC)c2)c1=O	MT stabilizer 13, Lmaj promast 57
CCc1ccc(/C=C2\Oc3cc(OC(=O)N4CCOCC4)ccc3C2=O)cc1	Lmaj promast 93
COc1ccc(OCC(=O)NNC(=O)c2nn(C)c(=O)c3ccccc23)cc1	none
O=c1[nH]c(/C=C/c2ccccc2OC(F)F)nc2c1cnn2-c1ccccc1	Lmaj promast 62
COc1ccc(-c2nnc(-c3ccc(N)cc3)o2)cc1	Lmaj promast 100 (no result: bCat nuc transl)
COc1cccc(C2CC(=O)N3CN(c4ccccc4F)CSC3=C2C#N)c1 (stereo unspecified)	none (no result: bCat nuc transl)
O=C(COC(=O)c1cccc(S(=O)(=O)N2CCc3ccccc32)c1)Nc1ncc(C(F)(F)F)cc1Cl	none
CCC(=O)NNc1nc2c(C)cc(C)cc2s1	none
CC1CCCC(NC(=O)c2cn(C)c3ccc(S(=O)(=O)N4CCCC4)cc3c2=O)C1C (stereo unspecified)	Lmaj promast 63 (no result: HSV replic up, bCat nuc transl)
COc1ccc2c(C)cc(SCC(=O)Nc3ccc(Cl)cn3)nc2c1	Lmaj promast 59
CC1CCCN(c2ccc(C(=O)Nc3ccc4c(c3)OCO4)cc2[N+](=O)[O-])C1 (stereo unspecified)	Lmaj promast 97
COc1ccc(NC(=S)N(CCCN2CCCCC2)Cc2cccs2)cc1	Lmaj promast 83
CCOc1ccc(OCCCCNC(C)(C)C)cc1	Lmaj promast 98
CC(C)N1CSC(=S)N(Cc2ccccc2)C1	Lmaj promast 75
COc1ccc(CN2CCN(Cc3csc(C(C)=O)c3)CC2CCO)c(C)c1C (stereo unspecified)	Lmaj promast 86
CCCCCNCc1ccc(Cl)cc1	Lmaj promast 51
CCC(C)N(CC(=O)Nc1cccc(C)c1C)C(=O)CCl (stereo unspecified)	Lmaj promast 64
Cc1ccc(-n2cc(CNCCn3nc(C)cc3C)c(-c3ccc(F)cc3)n2)cc1	Lmaj promast 63
COc1ccc(-c2ccc(=O)n(CC(=O)N3CCN(c4ccccc4OC)CC3)n2)cc1	Lmaj promast 92.3 (no result: HSV replic up, bCat nuc transl)
COc1ccc(C2C(Oc3ccccc3)C(=O)N2c2cc(C)ccc2C)cc1OC (stereo unspecified)	none (no result: HSV replic up, bCat nuc transl)
